{"data": "Published values from different studies", "target": "Serine/threonine-protein kinase Nek2 (NEK2, Homo sapiens, UniProt P51955)", "note": "Each line is one published result; the experiments were not run side by side."}
{"Structure (SMILES)": "CC(C)CC(=O)N1CCc2nc(-c3ccc(Br)cc3)nc(N(C)Cc3ccccc3)c2C1", "observed": "cell-free assay", "method": "competition with immobilised ligand", "concentration": "0.1 µM", "measurement": "remaining binding", "value": "100%"}
{"Structure (SMILES)": "Cn1c2c(Cl)c(Cl)ccc2c2cc(N)[nH]c(=O)c21", "observed": "thermal stability", "method": "DSF", "concentration": "10 µM", "measurement": "ΔTm", "value": "1.8 °C"}
{"Structure (SMILES)": "Cc1ccc(NC(=O)c2ccc(C)c(C(F)(F)F)c2)cc1C#Cc1nn(C2CCC(O)CC2)c2ncnc(N)c12 (stereo not drawn)", "observed": "cell-free assay", "concentration": "10 µM", "measurement": "remaining signal", "value": "117%"}
{"Structure (SMILES)": "Cn1c2c(c3ccc(Cl)c(Cl)c31)C(C#N)C(C)(C)NC2=O (stereo not drawn)", "observed": "thermal stability", "method": "DSF", "concentration": "10 µM", "measurement": "ΔTm", "value": "-0.9 °C"}
{"Structure (SMILES)": "Cc1noc([C@H]2C[C@@H](c3ccc(C(F)(F)F)cc3)CN(C(=O)N3CCS(=O)(=O)C3)C2)n1", "observed": "cell-free assay", "method": "competition with immobilised ligand", "concentration": "1 µM", "measurement": "remaining binding", "value": "100%"}
{"Structure (SMILES)": "CN(c1ncccc1CNc1nc(Nc2ccc3c(c2)CC(=O)N3)ncc1C(F)(F)F)S(C)(=O)=O", "observed": "enzyme activity", "mode": "inhibitor", "concentration": "1 µM", "measurement": "inhibition", "value": "4.1%"}
{"Structure (SMILES)": "Cc1c(NC(=O)c2cc(C(N)=O)nc3cc(F)ccc23)c(C(F)(F)F)nn1Cc1ccc(C#N)cc1", "observed": "cell-free assay", "method": "competition with immobilised ligand", "concentration": "1 µM", "measurement": "remaining binding", "value": "100%"}
{"Structure (SMILES)": "Cc1cc(NC(=O)c2cccc3cc(-c4cccc5[nH]nc(N)c45)ccc23)ccc1F", "observed": "enzyme activity", "mode": "inhibitor", "concentration": "0.1 µM", "measurement": "activity vs control", "value": "99%"}
{"Structure (SMILES)": "Cc1c(NC(=O)c2cc(C(N)=O)nc3cc(F)ccc23)c(C(F)(F)F)nn1Cc1ccc(C(C)(C)C)cc1", "observed": "cell-free assay", "method": "competition with immobilised ligand", "concentration": "1 µM", "measurement": "remaining binding", "value": "100%"}
{"Structure (SMILES)": "COc1cc(/C=C/C(=O)CC(=O)/C=C/c2ccc(O)c(OC)c2)ccc1O", "observed": "enzyme activity", "mode": "inhibitor", "concentration": "1 µM", "measurement": "activity vs control", "value": "99%"}
{"Structure (SMILES)": "Oc1cccc(-c2nc(N3CCOCC3)c3oc4ncccc4c3n2)c1", "observed": "enzyme activity", "mode": "inhibitor", "concentration": "10 µM", "measurement": "remaining activity", "value": "86%"}
{"Structure (SMILES)": "CC(=O)Nc1c(C(C)=O)c(=O)n(C)c2nc(-c3ccc(Cl)cc3Cl)c(-c3ccc(Cl)cc3)cc12", "observed": "cell-free assay", "method": "competition with immobilised ligand", "concentration": "1 µM", "measurement": "remaining binding", "value": "100%"}
{"Structure (SMILES)": "FC(F)(F)Oc1cccc(-c2cnc3ccc(-c4ccncc4)nn23)c1", "observed": "enzyme activity", "mode": "inhibitor", "method": "radiometric", "concentration": "5 µM", "measurement": "activity vs control", "value": "88%"}
{"Structure (SMILES)": "N#CC1(c2ccccn2)CCN(Cc2cc(C(=O)N3CCCC3)c(=O)n3ccccc23)CC1", "observed": "cell-free assay", "method": "competition with immobilised ligand", "concentration": "1 µM", "measurement": "remaining binding", "value": "95%"}
{"Structure (SMILES)": "COc1cc2ncnc(Nc3ccc(F)c(Cl)c3)c2cc1OCCCN1CCOCC1", "observed": "cell-free assay", "concentration": "0.5 µM", "measurement": "remaining signal", "value": "98.4%"}
{"Structure (SMILES)": "Nc1nc(NC2CCCCC2)sc1C(=O)c1ccccc1", "observed": "enzyme activity", "mode": "inhibitor", "concentration": "10 µM", "measurement": "remaining activity", "value": "93%"}
{"Structure (SMILES)": "CCN(CC)c1ccc(C2=NNC(=O)CC2C)cc1[N+](=O)[O-] (stereo not drawn)", "observed": "enzyme activity", "mode": "inhibitor", "concentration": "10 µM", "measurement": "remaining activity", "value": "91%"}
{"Structure (SMILES)": "CN1CCC2(CC1)NC(=O)c1c(c3ccc(Cl)c(Cl)c3n1C)C2C#N (racemic)", "observed": "thermal stability", "method": "DSF", "concentration": "10 µM", "measurement": "ΔTm", "value": "0.1 °C"}
{"Structure (SMILES)": "Cc1ccc(C(=O)NCc2ccsc2)cc1C#Cc1cn(C(C)C)c2ncnc(N)c12", "observed": "enzyme activity", "mode": "inhibitor", "concentration": "1 µM", "measurement": "activity vs control", "value": "111%"}
{"Structure (SMILES)": "Nc1nc(Nc2ccccc2)sc1C(=O)c1c(F)cccc1F", "observed": "enzyme activity", "mode": "inhibitor", "concentration": "10 µM", "measurement": "remaining activity", "value": "92%"}
{"Structure (SMILES)": "COc1cc2ncnc(Nc3ccc(Oc4ccccc4)c(C)c3C)c2cc1OC", "observed": "enzyme activity", "mode": "inhibitor", "concentration": "1 µM", "measurement": "inhibition", "value": "1%"}
{"Structure (SMILES)": "CCN(CC)CCNC(=O)c1c(C)[nH]c(/C=C2\\C(=O)Nc3ccc(F)cc32)c1C", "observed": "enzyme activity", "mode": "inhibitor", "concentration": "0.3 µM", "measurement": "inhibition", "value": "9%"}
{"Structure (SMILES)": "Nc1cnc(N2CCc3cc(S(=O)(=O)Nc4c(F)cc(Cl)cc4F)cc(N4CCCC4=O)c32)nc1", "observed": "cell-free assay", "method": "competition with immobilised ligand", "concentration": "1 µM", "measurement": "remaining binding", "value": "89%"}
{"Structure (SMILES)": "Cc1ccc(Nc2nccc(N(C)c3ccc4c(C)n(C)nc4c3)n2)cc1S(N)(=O)=O", "observed": "enzyme activity", "mode": "inhibitor", "concentration": "0.3 µM", "measurement": "inhibition", "value": "2%"}
{"Structure (SMILES)": "COc1cc(Nc2cnc(C#N)c(O[C@H](C)CN(C)C)n2)ncc1-c1cnn(C)c1", "observed": "enzyme activity", "mode": "inhibitor", "method": "radiometric", "concentration": "10 µM", "measurement": "remaining activity", "value": "64%"}
{"Structure (SMILES)": "CN(C)C1CCN(CC#Cc2nn(C3CCCC3)c3nc(NCc4ccccc4)ncc23)C1 (stereo not drawn)", "observed": "enzyme activity", "mode": "inhibitor", "method": "FRET", "concentration": "1 µM", "measurement": "inhibition", "value": "4%"}
{"Structure (SMILES)": "COc1cc(Cl)c(C(=O)N[C@@H](CN[C@H]2CC[C@@H](N)CC2)Cc2ccc(C#N)cc2)cc1-c1ccc(CN[C@H](C)c2ccc(C)cc2)o1", "observed": "enzyme activity", "mode": "inhibitor", "concentration": "1 µM", "measurement": "remaining activity", "value": "114%"}
{"Structure (SMILES)": "Cn1c2c(c3ccccc31)C(C#N)C(C)(C)NC2=O (stereo not drawn)", "observed": "thermal stability", "method": "DSF", "concentration": "10 µM", "measurement": "ΔTm", "value": "-0.1 °C"}
{"Structure (SMILES)": "Clc1ccc(Nc2nnc(Cc3ccncc3)c3ccccc23)cc1", "observed": "cell-free assay", "concentration": "0.5 µM", "measurement": "remaining signal", "value": "101%"}
{"Structure (SMILES)": "CC(C)c1ccc(NC(=O)c2cccs2)c(-c2nc3ccccc3[nH]c2=O)c1", "observed": "enzyme activity", "mode": "inhibitor", "concentration": "1 µM", "measurement": "activity vs control", "value": "93%"}
{"Structure (SMILES)": "CC(C)(C)c1nc2c(s1)c1nc(N)ncc1c1ccc(NS(=O)(=O)c3c(F)cccc3F)c(F)c12", "observed": "enzyme activity", "mode": "inhibitor", "method": "radiometric", "concentration": "1 µM", "measurement": "remaining activity", "value": "103%"}
{"Structure (SMILES)": "Cc1sc(C(=O)NC2COC2)cc1-n1cc(NC(=O)Nc2c(F)cccc2Cl)cn1", "observed": "enzyme activity", "mode": "inhibitor", "concentration": "10 µM", "measurement": "remaining activity", "value": "88%"}
{"Structure (SMILES)": "Cn1c(=O)n(-c2ccc(C(C)(C)C#N)cc2)c2c3cc(-c4cnc5ccccc5c4)ccc3ncc21", "observed": "enzyme activity", "mode": "inhibitor", "concentration": "10 µM", "measurement": "remaining activity", "value": "145%"}
{"Structure (SMILES)": "O=C1Nc2ccc(Cl)cc2C1=Cc1cc(Cl)c(O)c(Cl)c1", "observed": "cell-free assay", "concentration": "0.5 µM", "measurement": "remaining signal", "value": "86%"}
{"Structure (SMILES)": "CNC(=O)c1cc(Oc2ccc(NC(=O)Nc3ccc(Cl)c(C(F)(F)F)c3)cc2)ccn1", "observed": "enzyme activity", "mode": "inhibitor", "concentration": "10 µM", "measurement": "inhibition", "value": "-16%"}
{"Structure (SMILES)": "FC(F)(F)c1ccc2c(c1)nc(-c1cccnc1)n2C1CC1", "observed": "cell-free assay", "method": "competition with immobilised ligand", "concentration": "1 µM", "measurement": "remaining binding", "value": "100%"}
{"Structure (SMILES)": "CCN1CCC2(CC1)NC(=O)c1c(c3ccc(Cl)c(Cl)c3n1C)C2C#N (racemic)", "observed": "thermal stability", "method": "DSF", "concentration": "10 µM", "measurement": "ΔTm", "value": "0 °C"}
{"Structure (SMILES)": "CNc1cccc2cc(C(=O)Nc3ccc(C(=O)O)cc3)c(=O)[nH]c12", "observed": "enzyme activity", "mode": "inhibitor", "concentration": "10 µM", "measurement": "inhibition", "value": "3.2%"}
{"Structure (SMILES)": "CNCc1ccc(-c2cc(-c3nc(-c4ccc(S(=O)(=O)C(C)C)cc4)cnc3N)on2)cc1", "observed": "enzyme activity", "mode": "inhibitor", "concentration": "2 µM", "measurement": "inhibition", "value": "2%"}
